Compound activity deposited in PubChem by several laboratories.
Redox H2O2 prof: compounds producing H2O2 with reducing agent – biochemical, NIH compound library profiling, artefact control for MLSCN library redox annotation, primary screen | hit rate 0.03% among 200,000 | activation, % at 10 µM | DTT-dependent redox cycling H2O2, phenol red/HRP absorbance; 100% = 100 µM peroxide control, 0% = buffer;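 active means activation of at least 50% relative to the plate's high and low controls in the primary single-dose screen; inactive means activation below 50%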;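 further: compound incubated with DTT at 0.8 mM final as the reducing agent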
Hep lipid drop: hepatic lipid droplet formation modulation; AML12 mouse hepatocytes, oleate lipid droplets, BODIPY imaging; inhibition, % at 6.5 µM; hit rate 0.4% among 240,000;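 active means lipid droplet intensity inhibited by at least 50%, with more than 500 cells counted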
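Assay system: AML12 hepatocytes (mouse) / Also added: 100 µM oleic acid challenge / Times: overnight treatment with compound plus oleate / Detection: high-content imaging of BODIPY-stained droplets and DAPI nuclei / Evaluation: % inhibition of lipid droplet signal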
T cruzi repl: T. cruzi replication inhibition. hit rate 1.4% among 300,000. T. cruzi beta-gal in NIH3T3, luminescence, 90 h. inhibition, % (concentration not given with the values);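 active means mean inhibition across valid replicates above about 55%, limit read from the data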;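 further: signal also drops with host cell toxicity which is not excluded here; 0% = plate median of DMSO wells and 100% = zero luminescence signal; higher percent means less beta-gal luminescence so fewer parasites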
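Test system: β-gal T. cruzi (Tulahuen C4) inside NIH/3T3 cells / Quantity: 5,000 cells/well / Measured by: luminescence from GalScreen with 0.05% NP40, read after 60 min / Medium: DMEM plus 2% FBS / Measure: parasite load inhibition, % / Reagent: Tulahuen C4 trypomastigotes, 5000/well / Schedule: co-culture of at least 90 h after 3 h attachment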
MPTP inh: permeability transition pore inhibition; inhibition, % at 10 µM; hit rate 1.4% among 360,000; AID 602449; isolated mouse mitochondria, Ca2+ swelling absorbance, 30 min;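 active means inhibition of 50% or more, scaled per plate between neutral and stimulator controls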;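 further: 0% = DMSO wells given calcium and 100% = 1 mM EGTA wells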
L major viab: inhibitors of Leishmania major promastigote growth; hit rate 9% among 200,000; inhibition, % at 10 µM; Leishmania major promastigotes, resazurin fluorescence viability; in the data active means inhibition above about 50%;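 further: promastigotes grown with compound for 44 hours at 28 °C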
An asterisk follows results filed as active; ? = inconclusive; . = no result shown. Many of the other results were omitted from the sample, so hits are more common in it than they were.

SMILES | Redox H2O2 prof | Hep lipid drop | T cruzi repl | MPTP inh | L major viab
O=C(c1cc(COc2cccc3cnccc23)on1)N1CCC(c2ccccc2Cl)C1 (stereo unspecified) | . | -21 | 63* | 18 | .
COc1cccc(CN2CCN(Cc3c(C)nn(C(C)C)c3C)CC2CCO)c1 (stereo unspecified) | 1 | -2 | 71* | 0 | -4
CCCNC(=O)NCCC12CC3CC(CC(C3)C1)C2 | 3 | -4 | 35 | 4 | 46
COc1ccccc1-c1cc(C(F)(F)F)nc(S(=O)(=O)CCCC(=O)NCc2ccc(F)cc2)n1 | -1 | 2 | -37 | -1 | 4
CC1=C(C(=O)N(C(C)C)C(C)C)CC(CC(=O)NC(c2ccccc2)c2ccccc2)C(=O)N1Cc1ccc(F)cc1 (stereo unspecified) | . | . | . | -1 | .
OCCN(CCO)CC(O)COCCC12CC3CC(CC(C3)C1)C2 (stereo unspecified) | 0 | 1 | 12 | 3 | 71*
CCC1=NN2C(=N)/C(=C\c3cccn3-c3c(C)cccc3C)C(=O)N=C2S1 | -1 | -16 | -21 | 29 | 2
CC(=O)Nc1ccc(NC(=O)C(C)Oc2ccc(Cl)cc2Cl)cc1 (stereo unspecified) | 0 | 7 | 4 | 1 | 57*
COc1cccc(OC)c1CC1SC(=O)NC1=O (stereo unspecified) | -2 | -14 | 7 | 4 | -9
Cc1cc(C)n(-c2ccccc2C#N)n1 | . | 12 | -11 | 2 | .
C/C(=N\Nc1nc2ccccc2[nH]1)c1cc2ccccc2o1 | 1 | -4 | 24 | 16 | 68*
CN1C(=O)c2ccccc2Sc2ccc(NC(=O)N3CCCC3)cc21 | 3 | . | -1 | 0 | 9
O=C(Cc1ccccc1)NNS(=O)(=O)c1ccccc1[N+](=O)[O-] | . | -2 | -10 | 0 | .
CC(CCc1ccccc1)NCC(O)COc1ccccc1 (stereo unspecified) | -2 | 0 | -1 | 3 | 83*
CC1CCN(CCNC(=S)Nc2ccc(Cl)cc2)CC1 | 0 | -6 | 4 | 1 | 66*
Cc1cccc(NC(=O)N2CCCC2C(=O)Nc2ccccc2)c1 (stereo unspecified) | -1 | -5 | -2 | 5 | 3
Cc1cc(C)n2nc(C(=O)OCC(=O)N(C)C3CCCCC3)nc2n1 | . | . | -15 | 0 | .
CCOc1ccc(-n2nnc3c(=O)n(CC(=O)N4CCCc5ccccc54)cnc32)cc1 | 0 | -18 | 6 | 0 | 55*
O=C(c1sc2ccccc2c1Cl)N(Cc1ccccc1)C1CCS(=O)(=O)C1 (stereo unspecified) | 1 | . | 15 | 3 | 46
CNc1cc(C)nc(N2CCOCC2)n1 | . | 16 | -14 | 2 | .
O=C(CSc1ncnc2c1oc1ccccc12)Nc1nc2ccccc2s1 | -3 | -3 | -7 | 3 | -4
Cc1ccc(-n2c(C)cc(/C([O-])=C(/C(=S)Nc3ccc(F)c(Cl)c3)[n+]3ccccc3)c2C)cc1 | 0 | 34 | 29 | 14 | 91*
CCOC(=O)C1=C(C)NC(C)=C(C(=O)OCC)C1C(=O)OCC(=O)NCCc1ccc(S(N)(=O)=O)cc1 | . | . | -6 | 0 | .
CCc1ccc(-c2cc(C(F)(F)F)n3nc(C(=O)Nc4c(C)nn(Cc5ccc(F)cc5)c4C)cc3n2)s1 | 0 | 34 | 51 | 0 | 64*
CCN(Cc1ccccc1)C(c1ccccn1)c1nnnn1C(C)(C)CC (stereo unspecified) | 0 | . | 12 | 2 | 25
SMILES | Redox H2O2 prof | Hep lipid drop | T cruzi repl | MPTP inh | L major viab
O=C(CCC1CCCC1)N1CCC(N2CCN(c3ccccc3)CC2)CC1 | -1 | 7 | 10 | 1 | 93*
COc1cccc2cc(C(C)N(CCCN3CCOCC3)C(=O)Nc3ccccc3)oc12 (stereo unspecified) | 0 | . | 9 | 1 | 82*
CN(c1ccccc1)S(=O)(=O)c1ccc(Cl)c(C(=O)NCC(c2ccco2)N2CCCC2)c1 (stereo unspecified) | . | . | . | -2 | .
CC(=O)Nc1ccc(/C=N/Nc2nc3ccccc3[nH]2)cc1 | 0 | -6 | -11 | 0 | 100*
O=C(NCc1ccc2c(c1)OCO2)c1ccc(CSCc2ccc(Cl)cc2)o1 | 1 | 4 | 5 | 2 | 51*
OC1(CNCc2cn[nH]c2-c2cc3ccccc3o2)CCCCC1 | -1 | -1 | 1 | -2 | 13
COc1ccc(C(=O)c2c(C(F)(F)F)oc3c2C(=O)c2ccccc2C3=O)cc1 | -2 | -28 | ? | -4 | 100*
Clc1cccc(CNc2ccn3nc(-c4cccc(Cl)c4)cc3n2)c1 | . | . | . | 3 | .
COc1ccc(OC)c(S(=O)(=O)N2c3ccccc3CC2C)c1 (stereo unspecified) | 1 | -8 | 3 | 3 | 100*
c1ccc2sc(NC3=NCN(CCN4CCOCC4)CN3)nc2c1 | -1 | 5 | 44 | -1 | 84*
COc1ccc(OC)c(Nc2cc(C)nc3ccccc23)c1 | 2 | . | 16 | 6 | 71*
O=C(O)c1cn[nH]c1-c1cccc([N+](=O)[O-])c1 | 8 | -2 | -16 | -1 | -7
CC(=O)Nc1nc(C)c(-c2csc(Nc3cccc(C(C)=O)c3)n2)s1 | . | . | -11 | -1 | .
Cc1ccccc1CSCC(=O)Nc1c(C)n(C)n(-c2ccccc2)c1=O | 0 | 1 | -8 | -3 | -4
COc1ccc(CCNCC(O)Cn2c3ccccc3c3ccccc32)cc1OC (stereo unspecified) | 0 | -3 | 61* | 4 | 100*
O=C(NCCOC12CC3CC(CC(C3)C1)C2)c1cccc(Br)c1 | 2 | . | 13 | 4 | 94*
COc1ccc(OC)c(S(=O)(=O)N2c3cc(F)ccc3CCC2C)c1 (stereo unspecified) | -2 | -50 | 17 | 2 | 100*
O=C(CCC(=O)N1CCN(S(=O)(=O)c2ccc3ccccc3c2)CC1)Nc1cc(Cl)cc(Cl)c1 | -2 | 11 | 46 | 3 | 63*
O=C(CC1CS(=O)(=O)CC1CC(=O)Nc1ccc2c(c1)OCCO2)Nc1ccc2c(c1)OCCO2 (stereo unspecified) | 0 | -6 | -6 | 2 | -7
Cc1ccc(S(=O)(=O)C2(C(=O)N3CCCCCC3)CC2)cc1 | 2 | 4 | -22 | -1 | -3
O=C(c1ccco1)N1CCCN(Cc2nc(-c3cccs3)no2)CC1 | -1 | -4 | -2 | 1 | 86*
CCN(CC)C(=O)C1CCN(Cc2ccc(Br)cc2)CC1 | 0 | . | 6 | 1 | 92*
Cc1cc(NC(=O)c2ccc(Cl)cc2)cc(C)c1OCC(=O)N1CCOCC1 | . | 41 | 1 | 2 | .
